From ChEMBL document CHEMBL3632558, “Synthesis, antimycobacterial and antibacterial activity of l-[(1R,2S)-2-fluorocyclopropyl]naphthyridone derivatives containing an oxime-functionalized pyrrolidine moiety” (2015)
In brackets after ≈: the same amount, converted by molar mass.

Experiments:
Type in all cases: functional
Enterococcus faecalis [1] = assay: Antibacterial activity against Enterococcus faecalis 14-2 after 18 to 24 hrs
How it was run: (§1)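 MIC by standard NCCLS reference procedure (M100-S11); lowest concentration of compound inhibiting visible bacterial growth after incubation at 35 °C for 18–24 h, read as complete inhibition of growth. Ciprofloxacin, levofloxacin and moxifloxacin run alongside as reference agents.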

Enterococcus faecium [2] = assay: Antibacterial activity against Enterococcus faecium 14-1 after 18 to 24 hrs; how it was run: as §1
Enterococcus faecium [3] = assay: Antibacterial activity against Enterococcus faecium 14-2 after 18 to 24 hrs; how it was run: as §1
Enterococcus faecium [4] = assay: Antibacterial activity against Enterococcus faecium 14-5 after 18 to 24 hrs; how it was run: as §1
Enterococcus faecium [5] = assay: Antibacterial activity against Enterococcus faecium 14-6 after 18 to 24 hrs; how it was run: as §1
[6] = system: Mycobacterium tuberculosis; assay: Antimycobacterial activity against Mycobacterium tuberculosis H37Rv ATCC 27294 by alamar blue assay
How it was run: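 Microplate Alamar Blue Assay; MIC is the lowest concentration giving ≥90% reduction in fluorescence relative to the mean of replicate bacterium-only controls. MDR strain 6133 is resistant to isoniazid and rifampicin.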

Escherichia coli [7] = assay: Antibacterial activity against Escherichia coli ATCC 25922 after 18 to 24 hrs; how it was run: as §1
Escherichia coli [8] = assay: Antibacterial activity against ESBL-positive Escherichia coli 14-1 after 18 to 24 hrs; how it was run: as §1
Escherichia coli [9] = assay: Antibacterial activity against ESBL-positive Escherichia coli 14-2 after 18 to 24 hrs; how it was run: as §1
Escherichia coli [10] = assay: Antibacterial activity against Escherichia coli 14-1 after 18 to 24 hrs; how it was run: as §1
Escherichia coli [11] = assay: Antibacterial activity against Escherichia coli 14-2 after 18 to 24 hrs; how it was run: as §1
Klebsiella pneumoniae [12] = assay: Antibacterial activity against ESBL-positive Klebsiella pneumoniae 14-17 after 18 to 24 hrs; how it was run: as §1
Klebsiella pneumoniae [13] = assay: Antibacterial activity against ESBL-positive Klebsiella pneumoniae 14-18 after 18 to 24 hrs; how it was run: as §1
Klebsiella pneumoniae [14] = assay: Antibacterial activity against ESBL-positive Klebsiella pneumoniae 14-19 after 18 to 24 hrs; how it was run: as §1
Klebsiella pneumoniae [15] = assay: Antibacterial activity against Klebsiella pneumoniae 14-1 after 18 to 24 hrs; how it was run: as §1
Klebsiella pneumoniae [16] = assay: Antibacterial activity against Klebsiella pneumoniae 14-2 after 18 to 24 hrs; how it was run: as §1
Klebsiella pneumoniae [17] = assay: Antibacterial activity against Klebsiella pneumoniae 14-3 after 18 to 24 hrs; how it was run: as §1
Klebsiella pneumoniae [18] = assay: Antibacterial activity against Klebsiella pneumoniae 14-4 after 18 to 24 hrs; how it was run: as §1
Pseudomonas aeruginosa [19] = assay: Antibacterial activity against Pseudomonas aeruginosa ATCC 27853 after 18 to 24 hrs; how it was run: as §1
Pseudomonas aeruginosa [20] = assay: Antibacterial activity against Pseudomonas aeruginosa 14-9 after 18 to 24 hrs; how it was run: as §1
Pseudomonas aeruginosa [21] = assay: Antibacterial activity against Pseudomonas aeruginosa 14-14 after 18 to 24 hrs; how it was run: as §1
Pseudomonas aeruginosa [22] = assay: Antibacterial activity against Pseudomonas aeruginosa 14-15 after 18 to 24 hrs; how it was run: as §1
Pseudomonas aeruginosa [23] = assay: Antibacterial activity against Pseudomonas aeruginosa 14-16 after 18 to 24 hrs; how it was run: as §1
Pseudomonas aeruginosa [24] = assay: Antibacterial activity against Pseudomonas aeruginosa 14-19 after 18 to 24 hrs; how it was run: as §1
Staphylococcus aureus [25] = assay: Antibacterial activity against Staphylococcus aureus CMCC 26003 after 18 to 24 hrs; how it was run: as §1
Staphylococcus aureus [26] = assay: Antibacterial activity against methicillin-sensitive Staphylococcus aureus 14-1 after 18 to 24 hrs; how it was run: as §1
Staphylococcus aureus [27] = assay: Antibacterial activity against methicillin-sensitive Staphylococcus aureus 14-2 after 18 to 24 hrs; how it was run: as §1
Staphylococcus aureus [28] = assay: Antibacterial activity against methicillin-sensitive Staphylococcus aureus 14-3 after 18 to 24 hrs; how it was run: as §1
Staphylococcus aureus [29] = assay: Antibacterial activity against methicillin-sensitive Staphylococcus aureus 14-4 after 18 to 24 hrs; how it was run: as §1
Staphylococcus aureus [30] = assay: Antibacterial activity against methicillin-resistant Staphylococcus aureus 14-4 after 18 to 24 hrs
Staphylococcus aureus [31] = assay: Antibacterial activity against methicillin-resistant Staphylococcus aureus 14-5 after 18 to 24 hrs
[32] = system: Staphylococcus epidermidis; assay: Antibacterial activity against methicillin-sensitive Staphylococcus epidermidis 14-2 after 18 to 24 hrs; how it was run: as §1
[33] = system: Staphylococcus epidermidis; assay: Antibacterial activity against methicillin-resistant Staphylococcus epidermidis 14-21 after 18 to 24 hrs
[34] = system: Staphylococcus epidermidis; assay: Antibacterial activity against methicillin-resistant Staphylococcus epidermidis 14-22 after 18 to 24 hrs
[35] = system: Staphylococcus epidermidis; assay: Antibacterial activity against methicillin-resistant Staphylococcus epidermidis 14-37 after 18 to 24 hrs
[36] = system: Staphylococcus epidermidis; assay: Antibacterial activity against methicillin-resistant Staphylococcus epidermidis 14-39 after 18 to 24 hrs
Streptococcus pneumoniae = assay: Antibacterial activity against Streptococcus pneumoniae ATCC 19615 after 18 to 24 hrs; how it was run: as §1
Enterococcus faecalis [37] = assay: Antibacterial activity against Enterococcus faecalis 14-1 after 18 to 24 hrs; how it was run: as §1

| Compound | MIC (Enterococcus faecalis [1]) [µg/mL] | MIC (Enterococcus faecium [2]) [µg/mL] | MIC (Enterococcus faecium [4]) [µg/mL] | MIC (Enterococcus faecium [5]) [µg/mL] | MIC (Escherichia coli [7]) [µg/mL] | MIC (Klebsiella pneumoniae [12]) [µg/mL] | MIC (Klebsiella pneumoniae [13]) [µg/mL] | MIC (Klebsiella pneumoniae [14]) [µg/mL] | MIC (Klebsiella pneumoniae [15]) [µg/mL] | MIC (Klebsiella pneumoniae [16]) [µg/mL] | MIC (Klebsiella pneumoniae [17]) [µg/mL] | MIC (Klebsiella pneumoniae [18]) [µg/mL] | MIC (Staphylococcus aureus [27]) [µg/mL] | MIC (Staphylococcus aureus [29]) [µg/mL] | MIC (Staphylococcus aureus [30]) [µg/mL] | MIC [32] [µg/mL] | MIC [33] [µg/mL] | MIC [34] [µg/mL] | MIC [35] [µg/mL] | MIC [36] [µg/mL] | other results |
| --- | --- | --- | --- | --- | --- | --- | --- | --- | --- | --- | --- | --- | --- | --- | --- | --- | --- | --- | --- | --- | --- |
| NCC1CN(c2nc3c(cc2F)c(=O)c(C(=O)O)cn3[C@@H]2C[C@@H]2F)C/C1=N\OCc1ccc(F)cc1 (stereo partly drawn) | < 0.008 | 1 (≈ 1.99 µM) | 8 (≈ 16 µM) | 8 (≈ 16 µM) | < 0.008 | 8 (≈ 16 µM) | 16 (≈ 31.9 µM) | 64 (≈ 128 µM) | 64 (≈ 128 µM) | > 128 | 64 (≈ 128 µM) | 128 (≈ 255 µM) | < 0.008 | < 0.008 | 32 (≈ 63.8 µM) | 64 (≈ 128 µM) | 8 (≈ 16 µM) | 8 (≈ 16 µM) | 8 (≈ 16 µM) | 16 (≈ 31.9 µM) | MIC (Enterococcus faecium [3]): 2 µg/mL (≈ 3.99 µM); MIC90 [6]: < 0.25 µg/mL; MIC (Escherichia coli [8]): 8 µg/mL (≈ 16 µM); MIC (Escherichia coli [9]): 64 µg/mL (≈ 128 µM); MIC (Escherichia coli [10]): 64 µg/mL (≈ 128 µM); MIC (Escherichia coli [11]): 64 µg/mL (≈ 128 µM); MIC (Pseudomonas aeruginosa [19]): 4 µg/mL (≈ 7.98 µM); MIC (Pseudomonas aeruginosa [20]): 8 µg/mL (≈ 16 µM); MIC (Pseudomonas aeruginosa [21]): 16 µg/mL (≈ 31.9 µM); MIC (Pseudomonas aeruginosa [22]): 16 µg/mL (≈ 31.9 µM); MIC (Pseudomonas aeruginosa [23]): 16 µg/mL (≈ 31.9 µM); MIC (Pseudomonas aeruginosa [24]): 16 µg/mL (≈ 31.9 µM); MIC (Staphylococcus aureus [25]): < 0.008 µg/mL; MIC (Staphylococcus aureus [26]): 4 µg/mL (≈ 7.98 µM); MIC (Staphylococcus aureus [28]): < 0.008 µg/mL; MIC (Staphylococcus aureus [31]): 16 µg/mL (≈ 31.9 µM); MIC (Streptococcus pneumoniae): 0.03 µg/mL (≈ 0.0598 µM); MIC (Enterococcus faecalis [37]): 64 µg/mL (≈ 128 µM) |
| CO/N=C1\CN(c2nc3c(cc2F)c(=O)c(C(=O)O)cn3[C@@H]2C[C@@H]2F)CC1(C)N (stereo partly drawn) | 2 (≈ 4.91 µM) | > 128 | > 128 | > 128 | 0.5 (≈ 1.23 µM) | 16 (≈ 39.3 µM) | 32 (≈ 78.6 µM) | > 128 | > 128 | > 128 | > 128 | > 128 | 0.5 (≈ 1.23 µM) | 0.5 (≈ 1.23 µM) | 128 (≈ 314 µM) | > 128 | 128 (≈ 314 µM) | 32 (≈ 78.6 µM) | 32 (≈ 78.6 µM) | 64 (≈ 157 µM) | MIC (Enterococcus faecium [3]): > 128 µg/mL; MIC90 [6]: 0.392 µg/mL (≈ 0.962 µM); MIC (Escherichia coli [8]): 32 µg/mL (≈ 78.6 µM); MIC (Escherichia coli [9]): > 128 µg/mL; MIC (Escherichia coli [10]): > 128 µg/mL; MIC (Escherichia coli [11]): > 128 µg/mL; MIC (Pseudomonas aeruginosa [19]): 8 µg/mL (≈ 19.6 µM); MIC (Pseudomonas aeruginosa [20]): 16 µg/mL (≈ 39.3 µM); MIC (Pseudomonas aeruginosa [21]): 32 µg/mL (≈ 78.6 µM); MIC (Pseudomonas aeruginosa [22]): 32 µg/mL (≈ 78.6 µM); MIC (Pseudomonas aeruginosa [23]): 32 µg/mL (≈ 78.6 µM); MIC (Pseudomonas aeruginosa [24]): 32 µg/mL (≈ 78.6 µM); MIC (Staphylococcus aureus [25]): 0.25 µg/mL (≈ 0.614 µM); MIC (Staphylococcus aureus [26]): 16 µg/mL (≈ 39.3 µM); MIC (Staphylococcus aureus [28]): 0.5 µg/mL (≈ 1.23 µM); MIC (Staphylococcus aureus [31]): 128 µg/mL (≈ 314 µM); MIC (Streptococcus pneumoniae): 0.25 µg/mL (≈ 0.614 µM); MIC (Enterococcus faecalis [37]): 128 µg/mL (≈ 314 µM) |
| O=C(O)c1cn(C2CC2)c2cc(N3CCNCC3)c(F)cc2c1=O [CIPROFLOXACIN] | 1 (≈ 3.02 µM) | 64 (≈ 193 µM) | 128 (≈ 386 µM) | > 128 | < 0.008 | 4 (≈ 12.1 µM) | 0.25 (≈ 0.754 µM) | 64 (≈ 193 µM) | 32 (≈ 96.6 µM) | 16 (≈ 48.3 µM) | 128 (≈ 386 µM) | 32 (≈ 96.6 µM) | 0.25 (≈ 0.754 µM) | 0.5 (≈ 1.51 µM) | > 128 | > 128 | 64 (≈ 193 µM) | 128 (≈ 386 µM) | 128 (≈ 386 µM) | 128 (≈ 386 µM) | MIC (Streptococcus pneumoniae): 2 µg/mL (≈ 6.04 µM); MIC (Enterococcus faecalis [37]): 128 µg/mL (≈ 386 µM) |
